Measured values reported in ChEMBL document CHEMBL1135400, “Alpha2-adrenoreceptors profile modulation and high antinociceptive activity of (S)-(-)-2-[1-(biphenyl-2-yloxy)ethyl]-4,5-dihydro-1H-imidazole” (J Med Chem, 2002).

Assays:
[1] = molecular target: T1, Adrenergic receptor alpha-2 (Rattus norvegicus) (UniProt P22086+P19328+P22909); experiment: Antilog of the difference between pD2 of Alpha-2 adrenergic receptor and pD2 of Alpha-1 adrenergic receptor
[2] = Relative binding affinity for Alpha-2 adrenergic receptor and I2 imidazoline binding site (Antilog of the difference between pKi)
How it was run: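 Ratio from two radioligand assays. α2: rat cortex membranes with 5 nM [3H]clonidine, nonspecific binding with 10 µM phentolamine. I2: rabbit kidney membranes with 5 nM [3H]idazoxan, adrenoreceptors masked by 10 µM norepinephrine, nonspecific binding with 10 µM cirazoline. Both assays 45 min at 25 °C, Ki by Cheng–Prusoff.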

[3] = molecular target: Imidazoline I2 binding sites (Oryctolagus cuniculus); experiment: Displacement of [3H]idazoxan from imidazoline receptor I-2 binding sites in rabbit kidney membrane
[4] = molecular target: T1, Adrenergic receptor alpha-2 (Rattus norvegicus); experiment: pD2 is -log ED50 required to produce 50% inhibition of the twitch response in rat vas deferens (intrinsic activity in presence of cirazoline) for Alpha-2 adrenergic receptor; assay type: tissue-based; conditions: in the assay text read “clonidine” for “cirazoline”
How it was run: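 Prostatic portion (12 mm) of male rat vas deferens (125–150 g) at 37 °C under 95% O2/5% CO2, 1 g load. Bath contains 0.54 mM MgCl2, prazosin, 1 µM propranolol and 10 µM cocaine.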

[5] = molecular target: T2, Adrenergic receptor alpha-2 (Rattus norvegicus, UniProt P22086+P19328+P22909); experiment: Displacement of [3H]clonidine from Alpha-2 adrenergic receptor of rat cortex membrane
T2 sequence (P22086 whole entry): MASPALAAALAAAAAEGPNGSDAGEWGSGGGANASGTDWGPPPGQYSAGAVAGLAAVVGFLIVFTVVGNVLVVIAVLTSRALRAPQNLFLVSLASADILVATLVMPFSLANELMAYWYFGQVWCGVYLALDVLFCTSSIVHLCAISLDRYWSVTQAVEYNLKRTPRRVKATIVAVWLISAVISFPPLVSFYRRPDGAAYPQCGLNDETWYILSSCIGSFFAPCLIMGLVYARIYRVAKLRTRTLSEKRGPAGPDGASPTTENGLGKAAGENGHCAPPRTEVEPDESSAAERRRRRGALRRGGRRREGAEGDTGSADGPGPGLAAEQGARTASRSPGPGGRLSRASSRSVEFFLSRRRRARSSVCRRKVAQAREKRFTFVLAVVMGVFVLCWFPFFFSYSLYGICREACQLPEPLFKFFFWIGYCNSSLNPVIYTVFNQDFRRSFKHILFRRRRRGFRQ
T2 sequence (P19328 whole entry): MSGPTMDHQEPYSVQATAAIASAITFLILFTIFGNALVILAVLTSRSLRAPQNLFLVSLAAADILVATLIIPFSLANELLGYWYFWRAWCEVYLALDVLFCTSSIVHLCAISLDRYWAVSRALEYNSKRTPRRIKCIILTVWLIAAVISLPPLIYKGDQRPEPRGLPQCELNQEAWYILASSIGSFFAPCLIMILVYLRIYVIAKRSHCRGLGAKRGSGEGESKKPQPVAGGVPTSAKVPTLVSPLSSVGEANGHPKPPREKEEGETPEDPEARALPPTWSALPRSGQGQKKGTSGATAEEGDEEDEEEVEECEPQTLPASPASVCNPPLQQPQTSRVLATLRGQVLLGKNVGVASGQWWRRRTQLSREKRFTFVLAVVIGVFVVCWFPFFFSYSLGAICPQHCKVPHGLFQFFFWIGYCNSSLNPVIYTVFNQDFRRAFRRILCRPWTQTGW
T2 sequence (P22909 whole entry): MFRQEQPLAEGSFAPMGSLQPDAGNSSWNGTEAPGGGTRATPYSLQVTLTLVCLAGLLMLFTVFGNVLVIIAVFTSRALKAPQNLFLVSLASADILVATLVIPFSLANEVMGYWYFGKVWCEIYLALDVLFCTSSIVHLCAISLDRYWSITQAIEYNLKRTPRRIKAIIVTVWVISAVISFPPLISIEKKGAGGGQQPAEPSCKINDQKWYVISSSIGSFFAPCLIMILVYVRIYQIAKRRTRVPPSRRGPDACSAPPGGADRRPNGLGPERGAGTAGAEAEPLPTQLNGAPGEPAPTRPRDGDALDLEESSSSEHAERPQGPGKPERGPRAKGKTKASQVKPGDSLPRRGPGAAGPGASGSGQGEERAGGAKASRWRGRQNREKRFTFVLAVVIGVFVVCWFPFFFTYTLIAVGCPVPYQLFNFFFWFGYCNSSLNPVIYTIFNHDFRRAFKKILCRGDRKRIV
How it was run: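 Rat cerebral cortex membranes (200 µg protein) in 50 mM Tris-HCl pH 7.4, 5 nM [3H]clonidine, 10–12 competitor concentrations, 45 min at 25 °C; GF/B filtration, scintillation counting. Nonspecific binding with 10 µM phentolamine. Triplicate points; IC50 by nonlinear regression, Ki by Cheng–Prusoff, curves repeated at least three times, pKi ± SEM.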

[6] = molecular target: T3, Adrenergic receptor alpha-1 (Rattus norvegicus) (UniProt P15823+P23944+P43140); experiment: Inhibition of Alpha-1 adrenergic receptor twitch response in rat vas deferens in presence of cirazoline, pD2 is -log ED50; assay type: tissue-based
[7] = molecular target: T1, Adrenergic receptor alpha-2 (Rattus norvegicus); experiment: pD2 is -log ED50 required to produce 50% inhibition of the twitch response in rat vas deferens (intrinsic activity in presence of clonidine) for Alpha-2 adrenergic receptor; assay type: tissue-based
How it was run: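 Prostatic portion (12 mm) of male albino rat (125–150 g) vas deferens, 37 °C, O2/CO2 95%/5%, 1 g loading tension. Physiological salt solution had 0.54 mM MgCl2, prazosin ([…]), propranolol (1 µM) and cocaine (10 µM). Field stimulation was 0.1 Hz, 3 ms, 10–15 V, recorded isometrically.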

[8] = molecular target: T1, Adrenergic receptor alpha-2 (Rattus norvegicus); experiment: pKb value using clonidine as agonist for Alpha-2 adrenergic receptor; assay type: functional
How it was run: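 Prostatic rat vas deferens held under 0.1 Hz electrical stimulation, with prazosin, propranolol (1 µM) and cocaine (10 µM) present. Compounds lacking agonist activity were tested against clonidine. Dose ratios were taken at clonidine ED50 at one antagonist concentration, tested six times. Dissociation constant by the van Rossum method.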

[9] = molecular target: T3, Adrenergic receptor alpha-1 (Rattus norvegicus); experiment: pKb value using (-)-norepinephrine as agonist for Alpha-1 adrenergic receptor

| Ratio [1] | Ratio [2] | Log Ki [3] | pD2 [4] | Log Ki [5] | pD2 [6] | pKb [8] | pKb [9] | SMILES | pD2 [7] |
| --- | --- | --- | --- | --- | --- | --- | --- | --- | --- |
| 135 | 2.2 | -6.57 | 6.66 | -6.92 | 4.53 |  |  | CC(Oc1cccc(-c2ccccc2)c1)C1=NCCN1 (centres undefined) |  |
| 29.5 | 2.3 | -6.09 |  | -6.45 | 6.37 |  |  | c1ccc(-c2ccccc2NCC2=NCCN2)cc1 | 7.84 |
|  | 0.46 | -7.48 |  | -7.14 | 4.89 | 6.38 |  | c1ccc(NCC2=NCCN2)cc1 [PHENAMAZOLINE] |  |
| 0.78 | 5.8 | -6.74 |  | -7.5 |  | 5.81 | 5.92 | CC(Oc1ccc(-c2ccccc2)cc1)C1=NCCN1 (centres undefined) |  |
| 42.7 | 126 | -4.9 |  | -7 | 6.73 |  |  | CC(Nc1ccccc1-c1ccccc1)C1=NCCN1 (centres undefined) | 8.36 |
|  | 47.9 | -5.12 |  | -6.8 | 5.99 | 6.87 |  | CC(Oc1ccccc1Cc1ccccc1)C1=NCCN1 (centres undefined) |  |
|  | 0.66 | -6.7 |  | -6.52 | 5.27 | 7.14 |  | c1ccc(Cc2ccccc2OCC2=NCCN2)cc1 |  |
|  |  |  |  | -7.1 | 6.68 |  |  | c1ccc(-c2ccccc2OCC2=NCCN2)cc1 | 8.46 |

| SMILES | Ratio [1] | Ratio [2] | Log Ki [3] | pD2 [4] | Log Ki [5] | pD2 [6] | pKb [8] | pKb [9] | pD2 [7] |
| --- | --- | --- | --- | --- | --- | --- | --- | --- | --- |
| c1ccc(OCC2=NCCN2)cc1 |  |  |  |  | -7.28 | 5.26 | 6.71 |  |  |
| C[C@H](Oc1ccccc1-c1ccccc1)C1=NCCN1 |  |  |  |  | -7.5 | 7.51 |  |  | 8.55 |
| CC(Oc1ccccc1-c1ccccc1)C1=NCCN1 (centres undefined) [BIPHENYLINE] |  |  |  |  | -7.91 | 7.2 |  |  | 8.52 |
| CC(Oc1ccccc1)C1=NCCN1 (centres undefined) |  | 27.5 | -5.57 |  | -7.01 | 5.2 | 7.29 |  |  |
| C[C@@H](Oc1ccccc1-c1ccccc1)C1=NCCN1 |  |  |  |  | -7 | 6.23 |  |  | 7.4 |
